These results are taken from PMC3135177 (Organic & biomolecular chemistry, 2010).

The target in one test is Yeast Sir2 (Saccharomyces cerevisiae, UniProt P06700). In words: Inhibition of sirtuin-catalyzed deacetylation, yeast Sir2. The test is classed as biochemical.
Test [1] concerns the target T1, SirT1 (Homo sapiens, UniProt Q96EB6).
T1 sequence (Q96EB6 1-747): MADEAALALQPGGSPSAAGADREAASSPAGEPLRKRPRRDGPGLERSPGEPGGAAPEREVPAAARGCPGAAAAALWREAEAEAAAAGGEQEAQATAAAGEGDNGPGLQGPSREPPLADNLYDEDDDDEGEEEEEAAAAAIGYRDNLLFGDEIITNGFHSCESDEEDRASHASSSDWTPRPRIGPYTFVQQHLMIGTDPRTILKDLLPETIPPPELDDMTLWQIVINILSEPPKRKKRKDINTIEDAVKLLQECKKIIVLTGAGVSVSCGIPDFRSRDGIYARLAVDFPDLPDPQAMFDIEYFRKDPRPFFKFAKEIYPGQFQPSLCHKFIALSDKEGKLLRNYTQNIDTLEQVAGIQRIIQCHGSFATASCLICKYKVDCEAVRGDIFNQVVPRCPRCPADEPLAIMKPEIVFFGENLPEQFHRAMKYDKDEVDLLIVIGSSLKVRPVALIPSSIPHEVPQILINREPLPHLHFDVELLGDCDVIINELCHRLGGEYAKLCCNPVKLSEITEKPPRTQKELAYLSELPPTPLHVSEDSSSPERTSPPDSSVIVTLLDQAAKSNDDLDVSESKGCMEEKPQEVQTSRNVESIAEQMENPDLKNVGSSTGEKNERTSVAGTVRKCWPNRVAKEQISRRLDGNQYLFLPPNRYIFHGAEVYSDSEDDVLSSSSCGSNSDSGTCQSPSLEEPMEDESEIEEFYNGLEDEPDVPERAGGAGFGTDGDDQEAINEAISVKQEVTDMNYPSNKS
In words: Inhibition of sirtuin-catalyzed deacetylation, SirT1. Type of test: biochemical. A digest of the protocol: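 Purified SirT1 was incubated with NAD+, the test compound and an acetylated peptide substrate at 37 °C for 30–60 min. Activity was expressed as percent remaining, with uninhibited set at 100%, and plotted against log[test compound] in nM. IC50 came from a fit to v(%) = v(%)I − [v(%)I(10^x)/(10^x + IC50)].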

A further test deals with T2, Af2Sir2 (Archaeoglobus fulgidus, UniProt O30124).
T2 sequence (O30124 1-253): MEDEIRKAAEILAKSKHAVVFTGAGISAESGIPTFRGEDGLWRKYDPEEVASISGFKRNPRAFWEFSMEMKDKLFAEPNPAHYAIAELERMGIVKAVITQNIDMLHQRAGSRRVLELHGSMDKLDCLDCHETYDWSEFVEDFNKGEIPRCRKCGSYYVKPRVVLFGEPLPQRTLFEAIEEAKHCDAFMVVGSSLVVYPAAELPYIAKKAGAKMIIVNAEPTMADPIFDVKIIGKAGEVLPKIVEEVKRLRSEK
In words: Inhibition of sirtuin-catalyzed deacetylation, Af2Sir2. The test is classed as biochemical.

For another test, the target named is T3, SirT2 (Homo sapiens, UniProt Q8IXJ6).
T3 sequence (Q8IXJ6 1-389): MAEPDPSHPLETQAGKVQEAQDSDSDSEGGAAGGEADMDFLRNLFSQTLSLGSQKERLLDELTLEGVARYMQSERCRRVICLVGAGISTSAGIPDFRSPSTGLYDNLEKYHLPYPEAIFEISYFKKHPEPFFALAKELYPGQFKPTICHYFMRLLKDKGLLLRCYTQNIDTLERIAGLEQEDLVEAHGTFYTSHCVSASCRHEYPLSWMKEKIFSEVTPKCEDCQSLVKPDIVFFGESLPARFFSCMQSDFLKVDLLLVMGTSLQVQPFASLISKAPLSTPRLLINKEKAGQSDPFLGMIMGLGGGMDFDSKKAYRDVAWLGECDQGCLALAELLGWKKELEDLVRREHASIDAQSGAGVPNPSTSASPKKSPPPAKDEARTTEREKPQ
In words: Inhibition of sirtuin-catalyzed deacetylation, SirT2. The test is classed as biochemical.

In test [2] the target is T1, SirT1. The note with it: NAD+ as substrate on SIRT1; cited from earlier work.

Chain of Yeast Sir2 (P06700 whole entry): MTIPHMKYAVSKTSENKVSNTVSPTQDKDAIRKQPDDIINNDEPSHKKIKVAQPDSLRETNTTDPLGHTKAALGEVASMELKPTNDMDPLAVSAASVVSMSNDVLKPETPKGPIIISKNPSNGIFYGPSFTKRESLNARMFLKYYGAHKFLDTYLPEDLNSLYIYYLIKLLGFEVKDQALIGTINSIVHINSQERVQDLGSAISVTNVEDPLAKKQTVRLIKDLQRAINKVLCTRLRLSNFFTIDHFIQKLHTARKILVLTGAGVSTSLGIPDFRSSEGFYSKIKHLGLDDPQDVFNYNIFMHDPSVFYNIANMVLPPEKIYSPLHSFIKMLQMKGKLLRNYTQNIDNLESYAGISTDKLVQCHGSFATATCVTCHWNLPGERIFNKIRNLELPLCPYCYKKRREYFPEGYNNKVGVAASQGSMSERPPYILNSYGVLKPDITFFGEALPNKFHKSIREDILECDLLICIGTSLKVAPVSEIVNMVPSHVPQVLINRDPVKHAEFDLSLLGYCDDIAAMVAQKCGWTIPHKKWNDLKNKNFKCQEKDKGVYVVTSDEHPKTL

A word on the IC50: it is the concentration needed to halve the response being measured. A lower IC50 goes with inhibition by little substance. By Ki is commonly meant the equilibrium dissociation constant of an inhibitor or competing ligand from its target. Higher therefore signals lower affinity. Consider `COC(=O)[C@H](C)NC(=O)[C@H](C)NC(=O)[C@H](CCCCNC(C)=S)NC(=O)c1ccc([N+](=O)[O-])cc1` [compound 1, N^α-4-nitrobenzoyl-N^ε-thioacetyl-lysinyl-alaninyl-alanine methyl ester], for which the IC50 against Yeast Sir2 is 19.5 ± 5.8 µM; on SirT1 [1], 6.5 ± 1 µM; against Af2Sir2, 131 ± 26 µM; against SirT2 it was 13.1 ± 0.54 µM. In addition, at SirT1 [1], the Ki is 0.611 µM.

By Km is commonly meant the concentration of substrate that gives half-maximal velocity. Turning to `NC(=O)c1ccc[n+]([C@@H]2O[C@H](COP(=O)([O-])OP(=O)(O)OC[C@H]3O[C@@H](n4cnc5c(N)ncnc54)[C@H](O)[C@@H]3O)[C@@H](O)[C@H]2O)c1` [NAD^+], the Km on SirT1 [2] was 165 µM.
